The results in this text go back to ChEMBL document CHEMBL4725466, “Discovery and SAR of Novel Disubstituted Quinazolines as Dual PI3Kalpha/mTOR Inhibitors Targeting Breast Cancer” (ACS Med Chem Lett, 2020).

≈ marks a conversion by molar mass, not a printed value. Calls of active or inactive are those of the source. The calls are words filed in the database; no cut-off is given here.

The nature of data set [1]: Kinetic aqueous solubility of compound in 2% DMSO/Phosphate buffer saline incubated for 90 mins under shaking condition by. It counts as physicochemical. The settings on record: 2% DMSO/phosphate buffered saline, read-out: Kinetic_solubility. The gist of the method:
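Maximum kinetic aqueous solubility measured in 2% DMSO/phosphate-buffered saline, pH 7.4.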

The target in data set [2] is T1, Serine/threonine-protein kinase mTOR (Homo sapiens, UniProt P42345). As to the kind of experiment: Inhibition of human mTOR using 4EBP1 as substrate after 120 mins by [gamma-33P]-ATP assay.
Data set [3] addresses T1, Serine/threonine-protein kinase mTOR. As to the kind of experiment: Inhibition of human mTOR at 10 uM using 4EBP1 as substrate after 120 mins by [gamma-33P]-ATP assay. The gist of the method:
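Single-point kinase screen by HotSpot radioisotope filter binding assay; compound at 10 μM with 10 μM ATP, reported as percent inhibition of PI3Kα and mTOR.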

Data set [4] has as its target PI3-kinase p110-alpha/p85-alpha (Homo sapiens, UniProt P42336). The experiment in a line: Inhibition of human PI3K p110alpha/p85alpha using PIP2 as substrate incubated for 10 mins followed by ATP addition and measured after 30 mins in presence of 10 uM ATP by HTRF assay. Format: protein-complex assay. (In TR-FRET formats the signal depends on donor and acceptor labels being close together.)

Data set [5] has as its target PI3-kinase p110-alpha/p85-alpha (Homo sapiens) (UniProt P27986+P42336). The experiment in a line: Inhibition of human PI3K p110alpha/p85alpha at 10 uM using PIP2 as substrate incubated for 10 mins followed by ATP addition and measured after 30 mins in presence of 10 uM ATP by HTRF assay. It counts as protein-complex assay.
The nature of data set [6]: Half life in CD1 mouse liver microsomes at 1 uM incubated for 60 mins under shaking condition by LC-MS/MS analysis. It counts as ADME, Microsome. The method, boiled down: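 Metabolic stability in mouse liver microsomes with test compound at 1 μM; result expressed as t1/2 (min).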

What is called IC50 is the concentration needed to halve the response being measured. Broadly, the half-life is how long it takes for the measured level to halve.

Sequence of PI3-kinase p110-alpha/p85-alpha (P27986 whole entry): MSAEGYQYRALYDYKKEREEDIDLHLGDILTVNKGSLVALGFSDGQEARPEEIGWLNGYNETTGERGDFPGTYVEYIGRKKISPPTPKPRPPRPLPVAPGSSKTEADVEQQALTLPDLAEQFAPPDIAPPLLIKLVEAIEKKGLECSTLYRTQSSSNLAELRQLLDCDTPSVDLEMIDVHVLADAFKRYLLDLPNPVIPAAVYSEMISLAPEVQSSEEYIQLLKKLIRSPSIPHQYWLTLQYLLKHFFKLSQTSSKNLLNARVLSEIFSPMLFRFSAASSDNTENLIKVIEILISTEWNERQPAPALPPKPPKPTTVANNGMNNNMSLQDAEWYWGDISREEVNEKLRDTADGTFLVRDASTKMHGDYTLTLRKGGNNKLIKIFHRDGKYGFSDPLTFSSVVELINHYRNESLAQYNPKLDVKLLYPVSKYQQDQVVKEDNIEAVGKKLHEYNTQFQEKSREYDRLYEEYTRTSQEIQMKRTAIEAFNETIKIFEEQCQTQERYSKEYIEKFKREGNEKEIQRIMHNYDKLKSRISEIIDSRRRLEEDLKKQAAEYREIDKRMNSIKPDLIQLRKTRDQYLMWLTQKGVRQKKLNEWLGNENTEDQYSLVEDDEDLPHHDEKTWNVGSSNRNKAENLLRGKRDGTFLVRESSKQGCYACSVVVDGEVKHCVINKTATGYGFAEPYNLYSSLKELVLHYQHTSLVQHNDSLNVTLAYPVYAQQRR
Sequence of PI3-kinase p110-alpha/p85-alpha (P42336 whole entry): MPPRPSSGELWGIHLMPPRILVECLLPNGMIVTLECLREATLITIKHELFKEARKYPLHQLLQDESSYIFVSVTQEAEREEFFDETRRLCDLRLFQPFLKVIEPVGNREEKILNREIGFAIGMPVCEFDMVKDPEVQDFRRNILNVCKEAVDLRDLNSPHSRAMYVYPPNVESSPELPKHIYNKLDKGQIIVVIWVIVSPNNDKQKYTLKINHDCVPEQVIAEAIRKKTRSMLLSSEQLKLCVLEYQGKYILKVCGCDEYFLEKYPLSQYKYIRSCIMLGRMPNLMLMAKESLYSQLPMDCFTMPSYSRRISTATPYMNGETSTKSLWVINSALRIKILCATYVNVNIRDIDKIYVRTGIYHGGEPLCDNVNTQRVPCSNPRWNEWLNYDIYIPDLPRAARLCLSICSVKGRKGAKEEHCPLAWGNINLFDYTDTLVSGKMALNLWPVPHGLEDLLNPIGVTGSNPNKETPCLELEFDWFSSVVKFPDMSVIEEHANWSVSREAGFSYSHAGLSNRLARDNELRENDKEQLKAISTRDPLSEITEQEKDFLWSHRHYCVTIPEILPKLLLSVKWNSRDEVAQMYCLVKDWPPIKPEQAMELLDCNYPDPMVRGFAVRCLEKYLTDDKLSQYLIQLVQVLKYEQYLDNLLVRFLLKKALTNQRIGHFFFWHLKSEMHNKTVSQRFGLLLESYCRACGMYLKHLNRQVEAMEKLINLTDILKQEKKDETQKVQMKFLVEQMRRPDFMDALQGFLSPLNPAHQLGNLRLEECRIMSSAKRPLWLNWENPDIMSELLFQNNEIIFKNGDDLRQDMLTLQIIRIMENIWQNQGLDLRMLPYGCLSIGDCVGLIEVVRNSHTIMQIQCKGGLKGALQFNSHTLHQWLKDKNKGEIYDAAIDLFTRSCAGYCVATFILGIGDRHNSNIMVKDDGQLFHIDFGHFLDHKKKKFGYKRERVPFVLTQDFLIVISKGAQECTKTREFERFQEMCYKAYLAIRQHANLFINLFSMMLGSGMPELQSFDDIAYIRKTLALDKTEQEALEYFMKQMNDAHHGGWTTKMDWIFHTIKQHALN

Take `O=S(=O)(Nc1nccs1)c1ccc(Nc2nc(N3CCOCC3)c3ccccc3n2)cc1`: the solubility kinetic at 1.5 h in data set [1] came out at 42.6 µM (≈ 20 µg/mL). For the same compound, the figures for the IC50 in data set [2] and in data set [4] were 11.4 µM and 6.9 µM, respectively. In addition, the inhibition entry in data set [3] and in data set [5] was “Active” each time. This compound also registered a half-life at 1 µM in data set [6] of 52 min.
